Activity calls are given as the source filed them.
Columns and labels:
[1] = test system: FaDu; assay: Cytotoxicity against human FADU cells assessed as reduction in cell viability incubated fro 96 hrs by SRB assay; assay type: functional, cell-based
[2] = test system: A2780; assay: Cytotoxicity against human A2780 cells assessed as reduction in cell viability incubated fro 96 hrs by SRB assay; assay type: functional, cell-based; conditions: A2780, 96 h
How it was run: (§1)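 Sulforhodamine B photometric assay after 96 h treatment. Monolayers were grown in RPMI 1640 with L-glutamine, 10% heat-inactivated FBS and penicillin/streptomycin at 37 °C in humidified 5% CO2. Cut-off was 30 μM, or 60 μM for the parent. EC50 was averaged from at least three independent experiments, each in four replicates. Betulinic acid was the positive standard.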

[3] = test system: HT-29; assay: Cytotoxicity against human HT-29 cells assessed as reduction in cell viability incubated fro 96 hrs by SRB assay; assay type: functional, cell-based; conditions: HT-29, 96 h; how it was run: as §1
[4] = test system: A-375; assay: Cytotoxicity against human A375 cells assessed as reduction in cell viability incubated fro 96 hrs by SRB assay; assay type: functional, cell-based; conditions: A-375, 96 h; how it was run: as §1
[5] = test system: SW-1736; assay: Cytotoxicity against human SW1736 cells assessed as reduction in cell viability incubated fro 96 hrs by SRB assay; assay type: functional, cell-based; conditions: SW-1736, 96 h; how it was run: as §1
[6] = test system: HT-29; assay: Induction of cell morphology changes in human HT-29 cells at 15 uM incubated for 24 hrs by AO/PI staining based fluorescence microscopy; assay type: functional
How it was run: (§2)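 HT29 cells were treated for 24 h, then stained with acridine orange and propidium iodide. Morphology and membrane permeability were assessed by fluorescence microscopy against an untreated control.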

[7] = test system: HT-29; assay: Induction of cell membrane permeability changes in human HT-29 cells at 15 uM incubated for 24 hrs by AO/PI staining based fluorescence microscopy; assay type: functional; how it was run: as §2
[8] = test system: Leishmania infantum; assay: Antileishmanial activity against Leishmania infantum MHOM/BR/70/BH46 intracellular amastigotes infected in canine DH82 cells assessed as as inhibition of cell growth at 1000 uM incubated for 48 hrs by ELISA method; assay type: functional; conditions: MHOM/BR/70/BH46, DH82, 48 h, read-out: GI
[9] = test system: 518A2; assay: Cytotoxicity against human 518A2 cells; assay type: functional, cell-based
[10] = test system: A2780; assay: Cytotoxicity against human A2780 cells; assay type: functional, cell-based
[11] = test system: HT-29; assay: Cytotoxicity against human HT-29 cells; assay type: functional, cell-based
[12] = test system: MCF7; assay: Cytotoxicity against human MCF7 cells; assay type: functional, cell-based
[13] = test system: A549; assay: Cytotoxicity against human A549 cells; assay type: functional, cell-based
[14] = test system: 8505C; assay: Cytotoxicity against human 8505C cells; assay type: functional, cell-based
[15] = test system: Leishmania infantum; assay: Antileishmanial activity against Leishmania infantum MHOM/BR/70/BH46 intracellular amastigotes infected in canine DH82 cells assessed as as inhibition of cell growth incubated for 48 hrs by ELISA method; assay type: functional, organism-based; conditions: MHOM/BR/70/BH46, DH82, 48 h
How it was run: (§3)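 L. infantum BH46 intracellular amastigotes. Phase II testing at 0.1, 1.0, 10 and 100 μM. IC50 is the concentration inhibiting in vitro growth by 50%, taken from dose-response curves (log concentration vs inhibition) run in four replicates. Potassium antimonyl tartrate trihydrate served as positive control.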

[16] = Cytotoxicity in dog DH82 cells assessed as reduction in cell viability incubated for 48 hrs by MTT assay; assay type: cell-based, Canis lupus familiaris
How it was run: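 DH82 canine macrophage viability was monitored microscopically and by MTT colorimetric assay. CC50 is the concentration cytotoxic to 50% of DH82 cells. Potassium antimonyl tartrate trihydrate was the positive control.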

[17] = Selectivity index, ratio of CC50 for dog DH82 cells to IC50 for antileishmanial activity against Leishmania infantum MHOM/BR/70/BH46 intracellular amastigotes infected in canine DH82 cells; assay type: toxicity, cell-based; conditions: read-out: Ratio CC50/IC50
How it was run: (§4)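 SI = CC50 in DH82 macrophages (MTT) divided by IC50 against intracellular L. infantum BH46 amastigotes.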

[18] = Ratio of selectivity index of test compound to potassium antimonyl tartrate by measuring ratio of CC50 for dog DH82 cells to IC50 for antileishmanial activity against Leishmania infantum MHOM/BR/70/BH46 intracellular amastigotes infected in canine DH82 cells; assay type: toxicity, cell-based
[19] = Ratio of selectivity index of test compound to hederagenin by measuring ratio of CC50 for dog DH82 cells to IC50 for antileishmanial activity against Leishmania infantum MHOM/BR/70/BH46 intracellular amastigotes infected in canine DH82 cells; assay type: toxicity, cell-based
[20] = test system: Leishmania infantum; assay: Antileishmanial activity against Leishmania infantum MHOM/BR/70/BH46 intracellular amastigotes infected in canine DH82 cells assessed as as inhibition of cell growth; assay type: functional, organism-based; conditions: MHOM/BR/70/BH46, DH82; how it was run: as §3
[21] = Selectivity index, ratio of CC50 for dog DH82 cells to IC50 for Leishmania infantum MHOM/BR/70/BH46 intracellular amastigotes infected in canine DH82 cells; assay type: toxicity, cell-based; how it was run: as §4
[22] = Cytotoxicity in African green monkey BGM cells assessed as reduction in cell viability incubated for 48 hrs by MTT assay; assay type: cell-based; conditions: chlorocebus aethiops
How it was run: (§5)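 MTT colorimetric assay with microscopic monitoring. CC50 is the concentration cytotoxic to 50% of BGM or HepG2 cells. Potassium antimonyl tartrate trihydrate was the positive control.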

[23] = Selectivity index, ratio of CC50 for African green monkey BGM cells to IC50 for antileishmanial activity against Leishmania infantum MHOM/BR/70/BH46 intracellular amastigotes infected in canine DH82 cells; assay type: toxicity, cell-based; conditions: read-out: Ratio CC50/IC50
How it was run: (§6)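 SI = CC50 in BGM or HepG2 cells (MTT) divided by the intracellular amastigote IC50.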

[24] = Cytotoxicity in human HepG2 cells assessed as reduction in cell viability incubated for 48 hrs by MTT assay; assay type: cell-based; how it was run: as §5
[25] = Selectivity index, ratio of CC50 for human HepG2 cells to IC50 for antileishmanial activity against Leishmania infantum MHOM/BR/70/BH46 intracellular amastigotes infected in canine DH82 cells; assay type: toxicity, cell-based; conditions: read-out: Ratio CC50/IC50; how it was run: as §6
[26] = test system: Leishmania infantum; assay: Antiparasitic activity against Leishmania infantum; assay type: functional, organism-based

Compound	EC50 [1]	EC50 [2]	EC50 [3]	EC50 [4]	EC50 [5]	inhibition of growth at 1000 µM [8]	EC50 [9]	EC50 [10]	EC50 [11]	EC50 [12]	EC50 [13]	EC50 [14]	IC50 [15]	CC50 at 48 h [16]	selectivity ratio [17]	CC50 at 48 h [22]	selectivity ratio [23]	CC50 at 48 h [24]	selectivity ratio [25]	further results
CC1(C)CC[C@]2(C(=O)OCc3cn(CC(=O)c4ccc(C#N)cc4)nn3)CC[C@]3(C)C(=CC[C@@H]4[C@@]5(C)CC[C@H](O)[C@@](C)(COCc6cn(CC(=O)c7ccc(C#N)cc7)nn6)[C@@H]5CC[C@]43C)[C@@H]2C1	12.1 µM	11.2 µM	7.4 µM	10.6 µM	11.9 µM	8.8%														Activity [6]: inactive; Activity [7]: inactive
CC1(C)CC[C@]2(C(=O)OCc3cn(Cc4cccc([N+](=O)[O-])c4)nn3)CC[C@]3(C)C(=CC[C@@H]4[C@@]5(C)CC[C@H](O)[C@@](C)(CO)[C@@H]5CC[C@]43C)[C@@H]2C1							3 to 4.1 µM	3 to 4.1 µM	3 to 4.1 µM	3 to 4.1 µM	3 to 4.1 µM	3 to 4.1 µM								
CC1(C)CC[C@]2(C(=O)OCc3cn(Cc4ccccc4F)nn3)CC[C@]3(C)C(=CC[C@@H]4[C@@]5(C)CC[C@H](O)[C@@](C)(COCc6cn(Cc7ccccc7F)nn6)[C@@H]5CC[C@]43C)[C@@H]2C1	> 30 µM	21.6 µM	16.3 µM	28.5 µM	> 30 µM	65%							5.6 µM	> 1000 µM	> 178	> 1000 µM	> 178	> 1000 µM	> 178	Ratio [18]: 1780; Ratio [19]: 8; IC50 [20]: 5.6 µM; selectivity ratio [21]: > 178
CC1(C)CC[C@]2(C(=O)OCc3cn(Cc4cccc(Br)c4)nn3)CC[C@]3(C)C(=CC[C@@H]4[C@@]5(C)CC[C@H](O)[C@@](C)(CO)[C@@H]5CC[C@]43C)[C@@H]2C1							3 to 4.1 µM	3 to 4.1 µM	3 to 4.1 µM	3 to 4.1 µM	3 to 4.1 µM	3 to 4.1 µM								IC50 [26]: 32 to 34 µM
Cc1ccc(C(=O)Cn2cc(COC[C@@]3(C)[C@@H]4CC[C@]5(C)[C@H](CC=C6[C@@H]7CC(C)(C)CC[C@]7(C(=O)OCc7cn(CC(=O)c8ccc(C)cc8)nn7)CC[C@]65C)[C@@]4(C)CC[C@@H]3O)nn2)cc1	> 30 µM	> 30 µM	> 30 µM	> 30 µM	> 30 µM	63.7%							7.4 µM	> 1000 µM	> 135	> 1000 µM	> 135	> 1000 µM	> 135	Ratio [18]: 10; Ratio [19]: 14
CC1(C)CC[C@]2(C(=O)OCc3cn(Cc4ccc([N+](=O)[O-])cc4)nn3)CC[C@]3(C)C(=CC[C@@H]4[C@@]5(C)CC[C@H](O)[C@@](C)(COCc6cn(Cc7ccc([N+](=O)[O-])cc7)nn6)[C@@H]5CC[C@]43C)[C@@H]2C1	> 30 µM	> 30 µM	> 30 µM	> 30 µM	> 30 µM	58.6%							25.9 µM	> 1000 µM	> 38	> 1000 µM	> 38	> 1000 µM	> 38	
CC1(C)CC[C@]2(C(=O)OCc3cn(Cc4cccc(Cl)c4)nn3)CC[C@]3(C)C(=CC[C@@H]4[C@@]5(C)CC[C@H](O)[C@@](C)(CO)[C@@H]5CC[C@]43C)[C@@H]2C1							3 to 4.1 µM	3 to 4.1 µM	3 to 4.1 µM	3 to 4.1 µM	3 to 4.1 µM	3 to 4.1 µM								

Reference: ChEMBL document CHEMBL4130483, “Leishmanicidal and cytotoxic activity of hederagenin-bistriazolyl derivatives” (Eur J Med Chem, 2017)
